This note sets out measurements from ChEMBL document CHEMBL5325511, “Discovery of N-(4-(Aminomethyl)phenyl)-5-methylpyrimidin-2-amine Derivatives as Potent and Selective JAK2 Inhibitors” (ACS Med Chem Lett, 2023).

For data set [1], the target named is Tyrosine-protein kinase JAK2 (Homo sapiens, UniProt O60674, V617F). The data set is described as follows: Inhibition of JAK2 V617F mutant in human SET2 cells. In kind it is cell-based. The method in brief:
(§1)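 Cell proliferation assay. IC50 is the concentration that inhibits proliferation by 50%, taken from dose–response curves. Mean ± SEM of at least three independent experiments.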

The target in data set [2] is Tyrosine-protein kinase JAK2 (Mus musculus, UniProt Q62120, V617F). The data set is described as follows: Inhibition of JAK2 V617F mutant in mouse BaF3 cells. In kind it is cell-based. The method in brief: as §1
Data set [3] concerns the target T1, Tyrosine-protein kinase JAK2 (Homo sapiens, UniProt O60674). Put plainly: Inhibition of human JAK2 JH1 expressed in baculovirus infected Sf9 cells assessed as residual activity at 100 nM relative to control.
The nature of data set [4]: Metabolic stability in human liver microsomes assessed as half life. In kind it is ADME, Microsome. A general note: Liver microsomes are a subcellular fraction often used to study metabolism.
Data set [5] concerns the target T2, Receptor-type tyrosine-protein kinase FLT3 (Homo sapiens, UniProt P36888).
T2 sequence (P36888 whole entry): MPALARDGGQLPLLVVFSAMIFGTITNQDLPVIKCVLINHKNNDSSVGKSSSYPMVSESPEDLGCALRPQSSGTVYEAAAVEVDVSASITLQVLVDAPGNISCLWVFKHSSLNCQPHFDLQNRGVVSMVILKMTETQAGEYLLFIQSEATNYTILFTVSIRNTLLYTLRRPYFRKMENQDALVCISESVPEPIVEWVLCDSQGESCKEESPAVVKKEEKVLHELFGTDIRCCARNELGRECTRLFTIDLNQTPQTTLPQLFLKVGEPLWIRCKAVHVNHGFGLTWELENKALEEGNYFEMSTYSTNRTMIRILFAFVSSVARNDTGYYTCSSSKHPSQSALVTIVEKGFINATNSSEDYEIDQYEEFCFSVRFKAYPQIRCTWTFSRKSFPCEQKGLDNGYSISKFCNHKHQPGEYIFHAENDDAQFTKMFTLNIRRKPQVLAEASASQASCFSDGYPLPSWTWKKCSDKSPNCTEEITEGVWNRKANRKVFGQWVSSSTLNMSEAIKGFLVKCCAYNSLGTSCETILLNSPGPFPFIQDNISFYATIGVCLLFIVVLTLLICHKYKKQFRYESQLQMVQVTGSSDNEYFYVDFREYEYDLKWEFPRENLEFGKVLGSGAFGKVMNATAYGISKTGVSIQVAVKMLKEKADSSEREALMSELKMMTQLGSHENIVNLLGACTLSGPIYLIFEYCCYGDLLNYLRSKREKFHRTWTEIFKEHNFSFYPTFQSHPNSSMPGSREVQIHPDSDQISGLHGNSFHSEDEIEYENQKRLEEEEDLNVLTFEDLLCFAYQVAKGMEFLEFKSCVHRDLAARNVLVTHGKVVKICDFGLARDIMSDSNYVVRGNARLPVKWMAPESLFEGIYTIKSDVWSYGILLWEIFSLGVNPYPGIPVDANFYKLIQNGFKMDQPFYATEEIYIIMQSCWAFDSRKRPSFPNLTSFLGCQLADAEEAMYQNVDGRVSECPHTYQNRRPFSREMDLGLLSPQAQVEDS
The data set is described as follows: Inhibition of FLT3 in human MOLM-13 cells. In kind it is cell-based. The method in brief:
as §1

For data set [6], the target named is T1, Tyrosine-protein kinase JAK2. The data set is described as follows: Inhibition of JAK2 (unknown origin) in presence of Mg/ATP mixture by [gamma p33]-ATP based radiometric assay. The method in brief: (§2)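 IC50 values determined by Eurofins Discovery.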
Data set [7] deals with Non-receptor tyrosine-protein kinase TYK2 (Homo sapiens, UniProt P29597). The data set is described as follows: Inhibition of TYK2 (unknown origin) in presence of Mg/ATP mixture by [gamma p33]-ATP based radiometric assay.
For data set [8], the target named is T3, Tyrosine-protein kinase JAK3 (Homo sapiens, UniProt P52333).
T3 sequence (P52333 whole entry): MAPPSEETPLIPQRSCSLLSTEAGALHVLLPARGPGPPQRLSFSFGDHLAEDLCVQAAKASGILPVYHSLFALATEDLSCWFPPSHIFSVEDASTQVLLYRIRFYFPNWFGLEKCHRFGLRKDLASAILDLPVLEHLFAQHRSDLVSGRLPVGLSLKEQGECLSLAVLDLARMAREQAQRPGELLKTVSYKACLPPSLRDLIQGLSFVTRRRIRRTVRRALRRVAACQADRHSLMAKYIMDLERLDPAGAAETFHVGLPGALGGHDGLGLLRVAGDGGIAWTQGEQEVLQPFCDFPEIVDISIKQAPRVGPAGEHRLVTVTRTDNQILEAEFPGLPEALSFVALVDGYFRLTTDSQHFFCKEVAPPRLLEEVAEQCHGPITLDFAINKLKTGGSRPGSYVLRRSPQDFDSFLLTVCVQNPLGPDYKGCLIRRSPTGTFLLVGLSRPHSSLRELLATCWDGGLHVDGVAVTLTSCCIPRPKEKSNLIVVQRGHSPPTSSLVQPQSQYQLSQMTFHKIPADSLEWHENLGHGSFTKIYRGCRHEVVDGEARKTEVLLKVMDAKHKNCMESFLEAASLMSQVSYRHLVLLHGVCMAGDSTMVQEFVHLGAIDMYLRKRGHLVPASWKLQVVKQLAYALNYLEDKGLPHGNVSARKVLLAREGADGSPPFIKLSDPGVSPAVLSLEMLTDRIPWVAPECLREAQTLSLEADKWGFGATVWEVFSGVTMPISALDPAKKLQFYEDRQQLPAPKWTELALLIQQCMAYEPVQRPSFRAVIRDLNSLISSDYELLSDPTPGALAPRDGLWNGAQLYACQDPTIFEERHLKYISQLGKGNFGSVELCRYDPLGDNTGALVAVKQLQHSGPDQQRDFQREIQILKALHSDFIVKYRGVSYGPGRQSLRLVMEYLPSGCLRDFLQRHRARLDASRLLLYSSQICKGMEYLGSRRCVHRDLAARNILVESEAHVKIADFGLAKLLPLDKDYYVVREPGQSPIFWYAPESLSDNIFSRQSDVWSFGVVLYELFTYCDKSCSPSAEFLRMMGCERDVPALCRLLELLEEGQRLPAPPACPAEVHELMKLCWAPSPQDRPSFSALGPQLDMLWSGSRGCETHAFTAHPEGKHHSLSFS
Put plainly: Inhibition of JAK3 (unknown origin) in presence of Mg/ATP mixture by [gamma p33]-ATP based radiometric assay.

The nature of data set [9]: Selectivity ratio of IC50 for TYK2 (unknown origin) to IC50 for JAK2 (unknown origin).
Data set [10] is described as follows: Selectivity ratio of IC50 for FLT3 (unknown origin) to IC50 for JAK2 (unknown origin).
Data set [11] addresses Tyrosine-protein kinase JAK1 (Homo sapiens, UniProt P23458). The data set is described as follows: Inhibition of JAK1 (unknown origin) in presence of Mg/ATP mixture by [gamma p33]-ATP based radiometric assay. The method in brief:
as §2

The nature of data set [12]: Selectivity ratio of IC50 for JAK3 (unknown origin) to IC50 for JAK2 (unknown origin).
Data set [13] deals with T2, Receptor-type tyrosine-protein kinase FLT3. Put plainly: Inhibition of FLT3 (unknown origin) in presence of Mg/ATP mixture by [gamma p33]-ATP based radiometric assay. The method in brief: as §2

Chain of Tyrosine-protein kinase JAK2 (Homo sapiens, UniProt O60674, V617F) (O60674 whole entry V617F): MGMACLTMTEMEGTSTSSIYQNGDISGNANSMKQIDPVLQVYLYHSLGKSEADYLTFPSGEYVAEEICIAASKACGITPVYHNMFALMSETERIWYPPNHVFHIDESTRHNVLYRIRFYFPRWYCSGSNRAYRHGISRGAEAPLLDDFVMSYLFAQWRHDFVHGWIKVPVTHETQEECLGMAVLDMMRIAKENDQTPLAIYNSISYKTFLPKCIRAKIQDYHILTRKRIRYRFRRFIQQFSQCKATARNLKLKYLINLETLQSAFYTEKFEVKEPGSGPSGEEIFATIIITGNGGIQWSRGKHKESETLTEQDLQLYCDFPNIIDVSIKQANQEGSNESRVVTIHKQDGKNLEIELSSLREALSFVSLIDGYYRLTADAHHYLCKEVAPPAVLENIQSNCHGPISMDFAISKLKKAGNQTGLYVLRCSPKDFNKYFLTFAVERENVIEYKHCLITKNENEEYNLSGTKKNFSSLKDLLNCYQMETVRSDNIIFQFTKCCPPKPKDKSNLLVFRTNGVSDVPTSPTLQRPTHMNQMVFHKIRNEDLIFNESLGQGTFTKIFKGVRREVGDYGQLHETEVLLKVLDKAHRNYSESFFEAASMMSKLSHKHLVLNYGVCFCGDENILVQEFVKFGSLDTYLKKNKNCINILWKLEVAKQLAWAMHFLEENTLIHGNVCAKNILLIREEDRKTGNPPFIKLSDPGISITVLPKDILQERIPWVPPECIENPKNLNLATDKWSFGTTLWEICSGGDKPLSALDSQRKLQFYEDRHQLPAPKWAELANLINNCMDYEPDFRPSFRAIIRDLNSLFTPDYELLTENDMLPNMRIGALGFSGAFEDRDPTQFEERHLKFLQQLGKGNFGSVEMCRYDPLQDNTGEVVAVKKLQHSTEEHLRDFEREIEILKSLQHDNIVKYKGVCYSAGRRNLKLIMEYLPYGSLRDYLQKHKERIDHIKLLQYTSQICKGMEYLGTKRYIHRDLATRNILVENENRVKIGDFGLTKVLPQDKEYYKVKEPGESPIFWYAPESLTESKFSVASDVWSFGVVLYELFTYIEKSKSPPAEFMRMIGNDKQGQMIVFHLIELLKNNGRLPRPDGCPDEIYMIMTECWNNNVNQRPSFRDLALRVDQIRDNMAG
Chain of Tyrosine-protein kinase JAK1 (P23458 whole entry): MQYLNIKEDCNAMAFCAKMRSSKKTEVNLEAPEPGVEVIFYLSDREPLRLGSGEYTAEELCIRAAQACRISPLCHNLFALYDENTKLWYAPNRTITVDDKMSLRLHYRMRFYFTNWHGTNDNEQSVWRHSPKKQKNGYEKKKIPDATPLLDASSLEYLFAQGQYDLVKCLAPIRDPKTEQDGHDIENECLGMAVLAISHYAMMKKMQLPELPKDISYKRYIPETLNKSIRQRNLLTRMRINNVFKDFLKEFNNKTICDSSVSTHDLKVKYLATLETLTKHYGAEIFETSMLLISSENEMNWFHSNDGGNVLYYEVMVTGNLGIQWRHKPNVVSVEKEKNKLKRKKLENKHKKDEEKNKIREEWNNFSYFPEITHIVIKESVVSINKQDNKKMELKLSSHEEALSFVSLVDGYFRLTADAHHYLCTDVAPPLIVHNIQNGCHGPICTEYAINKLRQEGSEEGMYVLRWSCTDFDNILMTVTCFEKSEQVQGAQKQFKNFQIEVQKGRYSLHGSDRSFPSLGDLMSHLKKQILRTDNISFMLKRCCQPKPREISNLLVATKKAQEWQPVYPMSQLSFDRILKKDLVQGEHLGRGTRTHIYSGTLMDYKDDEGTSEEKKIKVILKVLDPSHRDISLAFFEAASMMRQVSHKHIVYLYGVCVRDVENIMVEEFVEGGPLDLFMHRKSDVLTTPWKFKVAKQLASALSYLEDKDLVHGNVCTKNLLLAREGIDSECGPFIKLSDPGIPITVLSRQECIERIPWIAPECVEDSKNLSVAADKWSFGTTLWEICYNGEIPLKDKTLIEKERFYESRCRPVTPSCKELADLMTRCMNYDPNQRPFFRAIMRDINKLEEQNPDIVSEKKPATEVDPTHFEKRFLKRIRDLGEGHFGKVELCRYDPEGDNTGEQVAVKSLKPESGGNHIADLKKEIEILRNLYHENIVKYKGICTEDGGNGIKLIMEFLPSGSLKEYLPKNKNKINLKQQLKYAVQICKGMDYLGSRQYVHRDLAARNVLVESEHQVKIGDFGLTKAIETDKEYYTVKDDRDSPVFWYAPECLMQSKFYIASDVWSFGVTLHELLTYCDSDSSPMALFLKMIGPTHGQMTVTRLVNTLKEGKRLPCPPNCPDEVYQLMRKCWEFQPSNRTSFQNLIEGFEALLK
T1 sequence (O60674 whole entry): as the sequence (O60674 whole entry V617F) above, with F617V counted along it
Chain of Tyrosine-protein kinase JAK2 (Mus musculus, UniProt Q62120, V617F) (Q62120 as listed by the source V617F): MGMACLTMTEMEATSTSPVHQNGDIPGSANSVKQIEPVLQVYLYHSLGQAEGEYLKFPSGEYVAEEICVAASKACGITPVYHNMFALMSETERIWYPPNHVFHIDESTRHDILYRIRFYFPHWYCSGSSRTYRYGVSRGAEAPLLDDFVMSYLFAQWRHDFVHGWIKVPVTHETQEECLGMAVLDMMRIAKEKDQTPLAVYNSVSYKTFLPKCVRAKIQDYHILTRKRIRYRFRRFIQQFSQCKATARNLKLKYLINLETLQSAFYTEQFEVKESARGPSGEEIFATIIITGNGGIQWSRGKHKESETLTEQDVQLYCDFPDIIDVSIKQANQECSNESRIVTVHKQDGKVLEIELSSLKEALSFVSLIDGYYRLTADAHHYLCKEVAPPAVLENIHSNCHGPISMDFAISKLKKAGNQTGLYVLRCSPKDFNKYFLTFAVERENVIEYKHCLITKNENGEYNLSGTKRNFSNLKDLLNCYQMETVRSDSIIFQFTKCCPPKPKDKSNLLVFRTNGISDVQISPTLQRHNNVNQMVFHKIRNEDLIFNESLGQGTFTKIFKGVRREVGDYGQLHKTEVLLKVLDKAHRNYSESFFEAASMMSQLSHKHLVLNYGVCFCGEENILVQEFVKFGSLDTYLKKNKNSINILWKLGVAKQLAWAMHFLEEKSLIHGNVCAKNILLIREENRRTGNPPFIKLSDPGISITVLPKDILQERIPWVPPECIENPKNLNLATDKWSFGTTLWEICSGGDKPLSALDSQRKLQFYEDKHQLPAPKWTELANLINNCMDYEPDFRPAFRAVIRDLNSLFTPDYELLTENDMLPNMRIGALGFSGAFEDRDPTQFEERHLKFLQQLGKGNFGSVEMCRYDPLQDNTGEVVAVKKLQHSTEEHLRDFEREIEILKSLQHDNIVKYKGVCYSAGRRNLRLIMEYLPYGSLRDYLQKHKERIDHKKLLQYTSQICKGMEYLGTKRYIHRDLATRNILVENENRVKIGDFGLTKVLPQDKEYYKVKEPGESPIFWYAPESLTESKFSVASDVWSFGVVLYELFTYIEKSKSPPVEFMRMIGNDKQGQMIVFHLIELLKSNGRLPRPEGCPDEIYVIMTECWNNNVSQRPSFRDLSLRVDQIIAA
Chain of Non-receptor tyrosine-protein kinase TYK2 (P29597 whole entry): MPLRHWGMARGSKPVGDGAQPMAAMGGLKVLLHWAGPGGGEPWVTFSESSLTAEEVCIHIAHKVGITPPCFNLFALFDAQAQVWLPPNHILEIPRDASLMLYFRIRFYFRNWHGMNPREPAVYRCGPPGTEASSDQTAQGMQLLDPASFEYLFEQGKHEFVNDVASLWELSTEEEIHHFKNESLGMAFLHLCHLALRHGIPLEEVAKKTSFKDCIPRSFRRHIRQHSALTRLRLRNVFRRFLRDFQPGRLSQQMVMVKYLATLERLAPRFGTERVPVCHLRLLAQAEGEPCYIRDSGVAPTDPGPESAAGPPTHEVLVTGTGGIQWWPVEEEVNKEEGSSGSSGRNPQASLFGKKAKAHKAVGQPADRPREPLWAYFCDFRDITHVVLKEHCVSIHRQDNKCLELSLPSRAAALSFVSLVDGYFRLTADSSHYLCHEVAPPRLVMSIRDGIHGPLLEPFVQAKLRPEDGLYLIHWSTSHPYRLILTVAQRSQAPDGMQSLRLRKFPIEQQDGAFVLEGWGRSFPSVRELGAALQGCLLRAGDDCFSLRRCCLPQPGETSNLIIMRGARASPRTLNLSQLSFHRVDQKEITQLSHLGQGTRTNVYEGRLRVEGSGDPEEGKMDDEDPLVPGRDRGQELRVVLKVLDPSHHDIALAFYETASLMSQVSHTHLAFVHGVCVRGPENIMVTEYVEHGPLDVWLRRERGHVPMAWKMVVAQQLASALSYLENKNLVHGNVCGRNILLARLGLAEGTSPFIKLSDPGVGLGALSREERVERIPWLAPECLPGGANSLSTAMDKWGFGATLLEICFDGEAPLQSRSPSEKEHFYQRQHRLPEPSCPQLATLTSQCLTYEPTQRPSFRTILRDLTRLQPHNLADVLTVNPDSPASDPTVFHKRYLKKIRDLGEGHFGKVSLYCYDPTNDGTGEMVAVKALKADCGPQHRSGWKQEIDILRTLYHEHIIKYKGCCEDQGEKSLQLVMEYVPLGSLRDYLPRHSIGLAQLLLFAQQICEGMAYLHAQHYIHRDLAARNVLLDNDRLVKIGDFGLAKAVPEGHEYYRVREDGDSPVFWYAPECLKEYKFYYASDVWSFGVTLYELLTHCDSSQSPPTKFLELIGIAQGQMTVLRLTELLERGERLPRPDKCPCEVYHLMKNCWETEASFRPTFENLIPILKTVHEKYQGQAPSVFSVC

The IC50 is the midpoint of a concentration-inhibition curve. The half-life is how long it takes for the measured level to halve. `Cc1cnc(Nc2ccc(CNC(=O)/C=C/CN(C)C)cc2)nc1-c1cnn(C(C)C)c1`: the IC50 in data set [1] worked out at 880 nM; in [2], 265 nM; in [5], 826 nM. Besides, the Activity in [3] is 35%. The half-life in data set [4] is 65.4 min.
For `CCCCS(=O)(=O)NCc1ccc(Nc2ncc(C)c(-c3cnn(C(C)C)c3)n2)cc1`, the results for the half-inhibitory concentration (IC50) in data set [1], in [2] and in [5] were 421 nM, 182 nM and 1670 nM, respectively. Further, in data set [3], the Activity turned out to be 15%. In [4], the half-life was 98.3 min.
Turning to `Cc1cnc(Nc2ccc(CNC(=O)CCl)cc2)nc1-c1cnn(C(C)C)c1`, the IC50 in data set [1] was 150 nM; in data set [6] it was 3 nM; in [7], 33 nM; in data set [2] it was 98.1 nM; in [8], 166 nM; in data set [11], 73 nM. Also, the results for the IC50 in data set [13] and in [5] were 206 nM and 961 nM, respectively. Moreover, the results for the Ratio IC50 in [9], in data set [10] and in data set [12] were 10, 68.7 and 55.3, respectively. For the same molecule, the Activity in data set [3] was 6%. In addition, in data set [4], the half-life was 43.2 min.
As for `Cc1cnc(Nc2ccc(CNC(=O)/C=C/C(=O)c3ccccc3)cc2)nc1-c1cnn(C(C)C)c1`, the IC50 in data set [1] stood at 563 nM; in [6] it was 7 nM; in data set [7] it was 43 nM; in [2], 87.5 nM; in [8], 54 nM; in [11], 43 nM. Further, the IC50 in data set [13] came out at 108 nM; in [5], 756 nM. Also, the Ratio IC50 was 6.1 in data set [9], 15.4 in [10] and 7.7 in data set [12]. Also, the Activity in [3] was 5%. Besides, the half-life in data set [4] is 54.8 min.
Take `C=CC(=O)NCc1ccc(Nc2ncc(C)c(-c3cnn(C(C)C)c3)n2)cc1`: the IC50 in [1] is 245 nM; in [6] it was 8 nM; in data set [7], 77 nM; in data set [2], 129 nM; in data set [8], 208 nM; in data set [11], 106 nM. The IC50 came out at 320 nM in [13] and 1760 nM in data set [5]. Moreover, the Ratio IC50 in [9] was 9.6; in data set [10] it was 40; in data set [12] it was 41.6. The Activity in data set [3] stood at 13%. Besides, the half-life in data set [4] amounted to 108 min.
On to `Cc1cnc(Nc2ccc(CCNC(=O)/C=C/C(=O)c3ccccc3)cc2)nc1-c1cnn(C(C)C)c1`, for which the IC50 came out at 279 nM in data set [1], 178 nM in [2] and 882 nM in data set [5]. Besides, the Activity in data set [3] is 34%. In addition, the half-life in [4] stood at 34.2 min.
In the same order, the values of `Cc1cnc(Nc2ccc(CCNC(=O)CCCl)cc2)nc1-c1cnn(C(C)C)c1` are 5620 nM, 2200 nM, over 10000 nM, 67% and 40.3 min.
For `CCCS(=O)(=O)NCc1ccc(Nc2ncc(C)c(-c3cnn(C(C)C)c3)n2)cc1`, the IC50 in [1] turned out to be 108 nM; in data set [2], 101 nM; in [5] it was 885 nM. For the same molecule, the Activity in data set [3] worked out at 10%. Moreover, the half-life in data set [4] was over 120 min.
Consider `Cc1cnc(Nc2ccc(CCNC(=O)/C=C/CN(C)C)cc2)nc1-c1cnn(C(C)C)c1`, for which the results for the IC50 in data set [1], in data set [2] and in [5] were 2190 nM, 1140 nM and over 10000 nM, respectively. In data set [3], the Activity is 64%. In [4], the half-life was determined as 54.1 min.
For `C=CS(=O)(=O)NCCc1ccc(Nc2ncc(C)c(-c3cnn(C(C)C)c3)n2)cc1`, the IC50 came to 761 nM in data set [1], 169 nM in data set [2] and 1800 nM in data set [5]. Moreover, the Activity in [3] was 30%. In addition, the half-life in data set [4] amounted to 88.6 min.
Regarding `Cc1cnc(Nc2ccc(CNC(=O)CCCN(C)C)cc2)nc1-c1cnn(C(C)C)c1`, the IC50 in data set [1] turned out to be 1960 nM; in [2], 870 nM; in data set [5] it was 5840 nM. The Activity in data set [3] stood at 55%. Moreover, in data set [4], the half-life was 76.3 min.
For `Cc1cnc(Nc2ccc(CNC(=O)C3CC3)cc2)nc1-c1cnn(C(C)C)c1`, the half-inhibitory concentration (IC50) in data set [1] is 205 nM; in data set [6], 4 nM; in [7], 62 nM; in [2] it was 72 nM; in data set [8] it was 156 nM; in data set [11] it was 87 nM. In addition, the half-inhibitory concentration (IC50) in [13] stood at 311 nM; in data set [5], 1280 nM. In addition, the results for the Ratio IC50 in data set [9], in data set [10] and in data set [12] were 15.5, 77.7 and 39, respectively. Further, the Activity in data set [3] was found to be 9%. Further, the half-life in data set [4] was over 120 min.
`Cc1cnc(Nc2ccc(CNC(=O)CCCl)cc2)nc1-c1cnn(C(C)C)c1`: the IC50 in [1] is 985 nM; in [2], 385 nM; in data set [5], 5560 nM. Further, the Activity in [3] stood at 45%. Further, the half-life in data set [4] amounted to 44.5 min.
On to `Cc1cnc(Nc2ccc(CCNC(=O)CCl)cc2)nc1-c1cnn(C(C)C)c1`, for which the IC50 in data set [1] turned out to be 1550 nM; in data set [2], 372 nM; in data set [5], 1680 nM. The Activity in data set [3] stood at 48%. In data set [4], the half-life came to 29.6 min.
Turning to `Cc1cnc(Nc2ccc(CCNC(=O)CCCN(C)C)cc2)nc1-c1cnn(C(C)C)c1`, the IC50 in [1] was 5230 nM; in data set [2], 3310 nM; in data set [5] it was over 10000 nM. The Activity in data set [3] turned out to be 77%. Further, in data set [4], the half-life was determined as 60.3 min.
